pIC50: −log10 of the molar value.

This passage reports IC50 and Activity results from ChEMBL document CHEMBL1926557 (Bioorg Med Chem, 2012).

Data set [1] can be described thus: Antineuroinflammatory activity in LPS-stimulated rat microglia cells assessed as inhibition of PMA-stimulated superoxide anion release preincubated for 15 mins measured 70 mins after PMA challenge. The data set is classed as functional. In a few lines:
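Rat neonatal microglia (2 × 10^5 cells/well) primed with E. coli LPS 0.3 ng/mL for 17 h in DMEM + 10% FBS + penicillin/streptomycin at 35.9 °C, 5% CO2. Cells washed with warm HBSS, pre-exposed to compound (0.01–10 µM) or DMSO vehicle, then triggered with PMA 1 µM. Superoxide measured as superoxide dismutase-inhibitable reduction of ferricytochrome c. Triplicate wells, 2–4 experiments. IC50 derived.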

Data set [2] in a line: Antineuroinflammatory activity in LPS-stimulated rat microglia cells assessed as inhibition of PMA-stimulated TXB2 release preincubated for 15 mins measured 70 mins after PMA challenge. Format: functional. In a few lines: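 Rat neonatal microglia (2 × 10^5 cells/well) primed with E. coli LPS 0.3 ng/mL for 17 h in DMEM + 10% FBS + penicillin/streptomycin at 35.9 °C, 5% CO2. Cells washed with warm HBSS, pre-exposed to compound (0.01–10 µM) or DMSO vehicle, then triggered with PMA 1 µM. TXB2 in supernatant quantified by EIA. Triplicate wells, 1 mL final volume, 2–4 experiments. IC50 derived.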

A short description of data set [3]: Cytotoxicity against rat microglia cells after 90 mins by LDH release assay. The data set is classed as cell-based. To be noted: 1.5 h. Put shortly:
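Short-term viability of PMA (1 µM)-stimulated rat microglia measured by LDH release, given as percent of total LDH. Total LDH is released LDH plus the intracellular LDH from cells lysed with 0.1% Triton X-100. LDH50 is the concentration causing release of 50% of total LDH. Data from 3–4 experiments.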

Data set [4] in a line: Cytotoxicity against rat microglia cells assessed as cell viability after 18 hrs by WST-1 assay. The data set is classed as cell-based. Put shortly: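 Rat neonatal microglia (10,000 cells/well) plated in LPS-free wells in FBS-free DMEM with penicillin/streptomycin. Compound (0.1–10 µM final) or DMSO vehicle added for 18 h at 36 °C, 5% CO2. WST-1 then added for 2 h, and formazan read at 450 nm against a 620 nm reference. Treated wells compared with vehicle, significance at p < 0.05.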
In general terms: Tetrazolium dyes change colour on reduction, which living cells bring about.

Regarding `[C-]#[N+]C(C)(C)C[C@@H]1C[C@H](C)[C@H]2CC[C@](C)([N+]#[C-])[C@@H]3CCC(=C)[C@@H]1[C@H]23`, the figures for the pIC50 in data set [1], in data set [2] (read-out: IC50) and in data set [3] were less than 5.00, 6.70 and less than 5.00, respectively. Further, in data set [4], the Activity result is “Non-toxic”.

On to `[C-]#[N+][C@@]1(C)CC[C@H]2[C@H]3[C@@H](C(=C)CC[C@H]31)[C@H](CC(=C)C)C[C@@H]2C`, for which the pIC50 in data set [1] was less than 5.00; in data set [2] (read-out: IC50) it was 5.76; in data set [3] it was less than 5.00. The Activity entry in data set [4] is on record as “Non-toxic”.

As for `[C-]#[N+]C(C)(C)C[C@@H]1C[C@H](C)[C@H]2CC[C@H](C)[C@@]3([N+]#[C-])CCC(=O)[C@@H]1[C@H]23`, the values for the negative-log IC50 (pIC50) in data set [1], in data set [2] (read-out: IC50) and in data set [3] were less than 5.00, 5.84 and less than 5.00, respectively. Moreover, in data set [4], the Activity entry is on record as “Non-toxic”.

As for `C=C1CC[C@@]2(NC=O)[C@H]3[C@H](CC[C@@H]2C)[C@@H](C)C[C@@H](CC(C)(C)NC=O)[C@H]13`, the results for the pIC50 in data set [1], in data set [2] (read-out: IC50) and in data set [3] were less than 5.00, 5.50 and less than 5.00, respectively. In data set [4], the Activity result is listed as “Non-toxic”.

Take `[C-]#[N+][C@@]12CCC(=C)[C@H]3[C@H](CC(C)(C)NC=O)C[C@H](C)[C@@H](CC[C@@H]1C)[C@@H]32`: the pIC50 in data set [1] was less than 5.00; in data set [2] (read-out: IC50), 5.83; in data set [3] it was less than 5.00. In data set [4], the Activity entry was “Non-toxic”.

On to `CC(=O)Oc1ccccc1C(=O)O` [ASPIRIN], for which the pIC50 in data set [2] (read-out: IC50) is 5.51.

Turning to `[C-]#[N+]C(C)(C)C[C@@H]1C[C@H](C)[C@H]2CC[C@H](C)[C@@]3([N+]#[C-])CCC(=C)[C@@H]1[C@H]23` [DIISOCYANOAMPHILECTENE], the pIC50 in data set [1] was less than 5.00; in data set [2] (read-out: IC50) it was 6.64; in data set [3], less than 5.00. Also, the Activity entry in data set [4] was “Non-toxic”.

On to `CC(C(=O)O)c1ccc(-c2ccccc2)c(F)c1` (stereo not given) [FLURBIPROFEN], for which, in data set [2] (read-out: IC50(app)), the pIC50 was 7.00.

On to `[C-]#[N+][C@@]12CCC(=C)[C@H]3[C@H](CC(C)(C)NC(=O)CN4CCC4=O)C[C@H](C)[C@@H](CC[C@@H]1C)[C@@H]32` [MONAMPHILECTINE A], for which the pIC50 in data set [1] is less than 5.00; in data set [2] (read-out: IC50) it was 5.33; in data set [3], less than 5.00. Besides, in data set [4], the Activity result is recorded as “Non-toxic”.

In general, pIC50 refers to −log10 of the IC50, conventionally taken in molar units.
